Measured values: ChEMBL document CHEMBL1155338, “Antioxidant and antibacterial studies of arylazopyrazoles and arylhydrazonopyrazolones containing coumarin moiety” (2009)
Activity calls are given as the source filed them. The rule behind the calls is not given here.

Assays:
Type in all cases: functional
Staphylococcus aureus = assay: Antimicrobial activity against Staphylococcus aureus NCIM 5021 after 24 hrs by disk diffusion method
How it was run: (§1)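 Disc diffusion on nutrient agar. Plates were swabbed evenly with a standard inoculum ([…] c.f.u./ml, 0.5 McFarland). 6.25 mm filter-paper discs were dry-heat sterilized (140 °C, 1 h), soaked in test compound at 250 mcg/disc, and placed on the agar. Solvent, growth and ciprofloxacin controls were included. Plates were incubated inverted 24 h at 37 °C and inhibition zones measured.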

[1] = tested on: Radical scavenging activity; assay: Antioxidant activity assessed as DPPH radical scavenging after 30 mins; design: concentration or dose not given beside the values
How it was run: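 Compound in methanol mixed 1:1 with methanolic DPPH, both 0.2 mM stocks, giving 0.1 mM each final. Shaken, left 30 min, then A517 read. % scavenging = [(Ab + As) − Am]/Ab × 100, where Ab is DPPH alone, As is compound alone and Am is the mixture. Ascorbic acid reference. Three replicates, averaged.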

Bacillus subtilis = assay: Antimicrobial activity against Bacillus subtilis NCIM 2010 after 24 hrs by disk diffusion method; how it was run: as §1

## Cc1nn(C(=O)COc2ccc3c(C)cc(=O)oc3c2)c(C)c1/N=N/c1ccc(Cl)cc1
Staphylococcus aureus
  inhibition zone (IZ): inactive
[1]
  Activity: 32%
Bacillus subtilis
  inhibition zone (IZ): inactive

## CC1=NN(C(=O)COc2ccc3c(C)cc(=O)oc3c2)C(=O)/C1=N/Nc1ccc([N+](=O)[O-])cc1
Staphylococcus aureus
  inhibition zone (IZ): inactive
[1]
  Activity: 31%
Bacillus subtilis
  inhibition zone (IZ): inactive

## CC1=NN(C(=O)COc2ccc3c(C)cc(=O)oc3c2)C(=O)/C1=N/Nc1ccc(Cl)cc1
Staphylococcus aureus
  inhibition zone (IZ): 11.3 mm
[1]
  Activity: 53%
Bacillus subtilis
  inhibition zone (IZ): 24.3 mm

## O=C1O[C@H]([C@@H](O)CO)C(O)=C1O
Staphylococcus aureus
  inhibition zone (IZ): inactive
[1]
  Activity: 96%
Bacillus subtilis
  inhibition zone (IZ): inactive

## Cc1ccc(/N=N/c2c(C)nn(C(=O)COc3ccc4c(C)cc(=O)oc4c3)c2C)c(C)c1
Staphylococcus aureus
  inhibition zone (IZ): inactive
[1]
  Activity: 24%
Bacillus subtilis
  inhibition zone (IZ): inactive

## CC1=NN(C(=O)COc2ccc3c(C)cc(=O)oc3c2)C(=O)/C1=N/Nc1ccc(C(=O)O)cc1
Staphylococcus aureus
  inhibition zone (IZ): inactive
[1]
  Activity: inactive
Bacillus subtilis
  inhibition zone (IZ): inactive

## Cc1nn(C(=O)COc2ccc3c(C)cc(=O)oc3c2)c(C)c1/N=N/c1cccc([N+](=O)[O-])c1
Staphylococcus aureus
  inhibition zone (IZ): inactive
[1]
  Activity: 38%
Bacillus subtilis
  inhibition zone (IZ): inactive

## Cc1nn(C(=O)COc2ccc3c(C)cc(=O)oc3c2)c(C)c1/N=N/c1ccc(C(=O)O)cc1
Staphylococcus aureus
  inhibition zone (IZ): inactive
[1]
  Activity: 32%
Bacillus subtilis
  inhibition zone (IZ): inactive

## Cc1nn(C(=O)COc2ccc3c(C)cc(=O)oc3c2)c(C)c1/N=N/c1ccccc1C(=O)O
Staphylococcus aureus
  inhibition zone (IZ): inactive
[1]
  Activity: 28%
Bacillus subtilis
  inhibition zone (IZ): 16.7 mm

## Cc1nn(C(=O)COc2ccc3c(C)cc(=O)oc3c2)c(C)c1/N=N/c1ccc([N+](=O)[O-])cc1
Staphylococcus aureus
  inhibition zone (IZ): inactive
[1]
  Activity: 32%
Bacillus subtilis
  inhibition zone (IZ): inactive

## CC1=NN(C(=O)COc2ccc3c(C)cc(=O)oc3c2)C(=O)/C1=N/Nc1ccc(Br)cc1
Staphylococcus aureus
  inhibition zone (IZ): 13.7 mm
[1]
  Activity: inactive
Bacillus subtilis
  inhibition zone (IZ): 14 mm

## CC1=NN(C(=O)COc2ccc3c(C)cc(=O)oc3c2)C(=O)/C1=N/Nc1cccc([N+](=O)[O-])c1
Staphylococcus aureus
  inhibition zone (IZ): inactive
[1]
  Activity: 69%
Bacillus subtilis
  inhibition zone (IZ): inactive

## O=C(O)c1cn(C2CC2)c2cc(N3CCNCC3)c(F)cc2c1=O [CIPROFLOXACIN]
Staphylococcus aureus
  inhibition zone (IZ): 30 mm
[1]
  Activity: inactive
Bacillus subtilis
  inhibition zone (IZ): 33.7 mm

## CC1=NN(C(=O)COc2ccc3c(C)cc(=O)oc3c2)C(=O)/C1=N/Nc1ccccc1C(=O)O
Staphylococcus aureus
  inhibition zone (IZ): 12.3 mm
[1]
  Activity: 20%
Bacillus subtilis
  inhibition zone (IZ): 26.7 mm

## Cc1nn(C(=O)COc2ccc3c(C)cc(=O)oc3c2)c(C)c1/N=N/c1ccc(Br)cc1
Staphylococcus aureus
  inhibition zone (IZ): 12.7 mm
[1]
  Activity: 55%
Bacillus subtilis
  inhibition zone (IZ): 27 mm

## CC1=NN(C(=O)COc2ccc3c(C)cc(=O)oc3c2)C(=O)/C1=N/Nc1ccc(C)cc1C
Staphylococcus aureus
  inhibition zone (IZ): inactive
[1]
  Activity: 57%
Bacillus subtilis
  inhibition zone (IZ): inactive
